Measured values as given in ChEMBL document CHEMBL4304781, “Development of Highly Selective Pyrimidine-Based Aldosterone Synthase (CYP11B2) Inhibitors” (ACS Med Chem Lett, 2019).
Values after ≈ are worked out from the molar mass of the structure shown.

What was measured:
[1] = target: T1, Cytochrome P450 11B2, mitochondrial (Homo sapiens, UniProt P19099); assay: Inhibition of human recombinant CYP11B2 using deoxycorticosterone as substrate incubated for 90 mins by cell-based HPLC analysis
T1 sequence (P19099 whole entry): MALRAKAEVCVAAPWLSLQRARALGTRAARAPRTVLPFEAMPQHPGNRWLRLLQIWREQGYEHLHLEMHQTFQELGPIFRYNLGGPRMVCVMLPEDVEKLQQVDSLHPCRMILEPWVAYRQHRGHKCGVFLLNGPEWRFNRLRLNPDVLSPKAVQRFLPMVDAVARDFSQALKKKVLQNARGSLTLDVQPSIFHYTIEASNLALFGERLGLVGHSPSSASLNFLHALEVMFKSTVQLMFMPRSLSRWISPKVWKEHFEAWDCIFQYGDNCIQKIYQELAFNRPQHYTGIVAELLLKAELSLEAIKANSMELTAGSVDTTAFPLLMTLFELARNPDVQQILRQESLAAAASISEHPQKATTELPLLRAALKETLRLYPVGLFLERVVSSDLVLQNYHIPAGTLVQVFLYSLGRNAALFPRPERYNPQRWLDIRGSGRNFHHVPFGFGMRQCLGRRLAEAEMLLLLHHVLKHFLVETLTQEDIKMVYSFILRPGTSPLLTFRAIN
Summary of the method: (§1)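 Recombinant human CYP11B2 or CYP11B1. Substrate and product steroids both monitored by HPLC-MS. Selectivity taken as CYP11B1 IC50 / CYP11B2 IC50.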

[2] = target: T2, Cytochrome P450 11B1, mitochondrial (Homo sapiens, UniProt P15538); assay: Inhibition of human recombinant CYP11B1 using deoxycortisol as substrate incubated for 60 mins by cell-based HPLC analysis; assay type: ADME; summary of the method: as §1
T2 sequence (P15538 whole entry): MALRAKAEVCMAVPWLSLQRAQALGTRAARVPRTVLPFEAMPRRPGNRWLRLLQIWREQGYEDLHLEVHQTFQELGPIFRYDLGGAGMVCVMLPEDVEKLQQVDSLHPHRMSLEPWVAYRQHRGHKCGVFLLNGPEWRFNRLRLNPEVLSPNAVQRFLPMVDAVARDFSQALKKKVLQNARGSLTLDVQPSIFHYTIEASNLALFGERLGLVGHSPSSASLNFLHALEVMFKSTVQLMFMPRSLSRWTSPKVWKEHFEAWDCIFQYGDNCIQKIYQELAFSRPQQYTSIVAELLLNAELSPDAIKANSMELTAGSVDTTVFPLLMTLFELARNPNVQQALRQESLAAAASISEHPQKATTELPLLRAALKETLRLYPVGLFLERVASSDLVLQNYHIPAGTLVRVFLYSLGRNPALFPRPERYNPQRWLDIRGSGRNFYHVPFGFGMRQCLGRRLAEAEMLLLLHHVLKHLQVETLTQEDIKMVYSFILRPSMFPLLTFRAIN

[3] = species on record: Homo sapiens; assay: Selectivity index, ratio of IC50 for human recombinant CYP11B1 to IC50 for human recombinant CYP11B2; summary of the method: as §1
[4] = Stability in cynomolgus monkey liver microsomes assessed as parent compound remaining at 1 uM measured after 65 mins by LC/MS-MS analysis; assay type: ADME, Macaca fascicularis, Microsome; conditions: read-out: Stability
Summary of the method: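 Parent compound percentage remaining after 65 min incubation with cynomolgus monkey liver microsomes.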

[5] = Cmax in cynomolgus monkey at 1 mg/kg, po measured after 24 or 72 hrs; assay type: ADME, organism-based, Macaca fascicularis; design: dose 1 mg/kg, route oral; conditions: in vivo
Summary of the method: (§2)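 Male cynomolgus monkeys dosed orally at 1 mg/kg in 0.5% CMC, 0.1% Tween-80, 1% DMSO. Plasma drug concentrations followed out to 24 or 72 h. Cmax, Tmax, AUC0-24 and t1/2 derived from plasma levels.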

[6] = Tmax in cynomolgus monkey at 1 mg/kg, po measured after 24 or 72 hrs; assay type: ADME, organism-based, Macaca fascicularis; conditions: in vivo; summary of the method: as §2
[7] = AUC (0 to 24 hrs) in cynomolgus monkey at 1 mg/kg, po measured after 24 or 72 hrs; assay type: ADME, organism-based, Macaca fascicularis; design: time < 24 hr, dose 1 mg/kg, route oral; conditions: in vivo; summary of the method: as §2
[8] = Half life in cynomolgus monkey at 1 mg/kg, po measured after 24 or 72 hrs; assay type: ADME, organism-based, Macaca fascicularis; conditions: in vivo; summary of the method: as §2
[9] = system: Cynomolgus monkey; assay: Effect on ACTH-induced 11-deoxycortisol level in cynomolgus monkey at 0.2 to 3 mg/kg, po administered 10 mins prior to ACTH stimulation for 7 days; assay type: ADME, organism-based, Macaca fascicularis; conditions: in vivo
Summary of the method: (§3)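 Conscious male cynomolgus monkeys. Day 1: vehicle, then ACTH challenge to drive adrenal steroidogenesis. Repeated after 7-day recovery with oral compound at 0.2, 1 and 3 mg/kg given 10 min before ACTH. Plasma aldosterone, cortisol, DOC and 11-deoxycortisol measured and AUCs calculated. Day 8 change expressed against each animal's own day 1 steroid AUC.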

[10] = system: Cynomolgus monkey; assay: In vivo inhibition of CYP11B2 in cynomolgus monkey assessed as reduction in ACTH-induced plasma aldosterone AUC administered orally 10 mins prior to ACTH stimulation for 7 days; assay type: functional, organism-based; conditions: Macaca fascicularis; summary of the method: as §3
[11] = system: Cynomolgus monkey; assay: In vivo inhibition of CYP11B2 in cynomolgus monkey assessed as reduction in ACTH-induced plasma aldosterone AUC at 1 mg/kg, po administered 10 mins prior to ACTH stimulation for 7 days relative to control; assay type: functional; conditions: Macaca fascicularis; summary of the method: as §3
[12] = system: Cynomolgus monkey; assay: In vivo inhibition of CYP11B2 in cynomolgus monkey assessed as reduction in ACTH-induced plasma aldosterone AUC at 0.2 mg/kg, po administered 10 mins prior to ACTH stimulation for 7 days relative to control; assay type: functional; conditions: Macaca fascicularis; summary of the method: as §3
[13] = system: Cynomolgus monkey; assay: In vivo inhibition of CYP11B2 in cynomolgus monkey assessed as reduction in ACTH-induced plasma aldosterone AUC at 3 mg/kg, po administered 10 mins prior to ACTH stimulation for 7 days relative to control; assay type: functional; conditions: Macaca fascicularis; summary of the method: as §3
[14] = system: Cynomolgus monkey; assay: Effect on ACTH-induced DOC level in cynomolgus monkey at 0.2 to 3 mg/kg, po administered 10 mins prior to ACTH stimulation for 7 days; assay type: ADME, organism-based, Macaca fascicularis; conditions: in vivo; summary of the method: as §3
[15] = target: T3, Aromatase (Homo sapiens, UniProt P11511); assay: Inhibition of CYP19 (unknown origin)
T3 sequence (P11511 whole entry): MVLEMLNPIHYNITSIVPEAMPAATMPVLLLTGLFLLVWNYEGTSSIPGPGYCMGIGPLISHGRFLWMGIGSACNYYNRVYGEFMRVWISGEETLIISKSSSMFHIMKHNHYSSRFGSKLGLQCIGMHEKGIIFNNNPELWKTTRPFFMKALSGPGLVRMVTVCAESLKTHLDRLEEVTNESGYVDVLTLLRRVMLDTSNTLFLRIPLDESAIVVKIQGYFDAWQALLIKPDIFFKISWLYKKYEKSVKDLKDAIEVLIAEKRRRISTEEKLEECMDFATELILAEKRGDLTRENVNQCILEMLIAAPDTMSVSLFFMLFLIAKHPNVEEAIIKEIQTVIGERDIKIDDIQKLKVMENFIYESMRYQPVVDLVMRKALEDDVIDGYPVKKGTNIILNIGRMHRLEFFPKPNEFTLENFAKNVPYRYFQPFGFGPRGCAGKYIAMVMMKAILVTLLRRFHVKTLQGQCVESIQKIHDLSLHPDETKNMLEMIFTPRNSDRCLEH

[16] = species on record: Homo sapiens; assay: Selectivity index, ratio of IC50 for CYP19 (unknown origin) to IC50 for human recombinant CYP11B2
[17] = species on record: Homo sapiens; assay: Selectivity index, ratio of IC50 for CYP2C19 (unknown origin) to IC50 for human recombinant CYP11B2
[18] = species on record: Homo sapiens; assay: Selectivity index, ratio of IC50 for CYP3A4 (unknown origin) to IC50 for human recombinant CYP11B2
[19] = species on record: Homo sapiens; assay: Selectivity index, ratio of IC50 for CYP2C9 (unknown origin) to IC50 for human recombinant CYP11B2
[20] = species on record: Homo sapiens; assay: Selectivity index, ratio of IC50 for CYP17 (unknown origin) to IC50 for human recombinant CYP11B2
[21] = species on record: Homo sapiens; assay: Selectivity index, ratio of IC50 for CYP2D6 (unknown origin) to IC50 for human recombinant CYP11B2
[22] = species on record: Macaca fascicularis; assay: Selectivity index, ratio of IC50 for cynomolgus monkey CYP11B1 to IC50 for cynomolgus monkey CYP11B2
[23] = Inhibition of cynomolgus monkey CYP11B2; design: species or system Macaca fascicularis
[24] = Inhibition of cynomolgus monkey CYP11B1; assay type: ADME, Macaca fascicularis
[25] = Thermodynamic solubility in phosphate free buffer pH 7.4 incubated for 24 hrs by HPLC/LCMS-MS based shake flask method; assay type: physicochemical; conditions: read-out: Therm_solubility
[26] = Fraction unbound in cynomolgus monkey plasma incubated for 6 hrs by HPLC-MS/MS analysis; assay type: ADME, cell-free, Macaca fascicularis
[27] = system: Cynomolgus monkey; assay: Effect on ACTH-induced cortisol level in cynomolgus monkey at 0.2 to 3 mg/kg, po administered 10 mins prior to ACTH stimulation for 7 days; assay type: ADME, organism-based, Macaca fascicularis; conditions: in vivo; summary of the method: as §3

| SMILES | IC50 [1] | IC50 [2] | Ratio IC50 [3] | remaining at 65 min, 1 µM [4] | Cmax [5] | Tmax [6] | AUC(0-t) at 24 h [7] | half-life [8] | also measured |
| --- | --- | --- | --- | --- | --- | --- | --- | --- | --- |
| N#Cc1ccc2nc(-c3cncnc3C(F)F)n(C3CC3)c2n1 | 0.029 µM | 3.93 µM | 135 | 101% | 2880 nM | 2 h | 32.2 µM·h | 7.5 h | – |
| Fc1cc2nc(-c3cncnc3C3CC3)n(C3CC3)c2cc1F | 0.172 µM | > 10 µM | > 58 | – | – | – | – | – | – |
| Fc1cc2nc(-c3cncnc3C(F)F)n(C3CC3)c2cc1F | 0.018 µM | 4.32 µM | 240 | 106% | 620 nM | 1 h | 8.8 µM·h | 15.3 h | – |
| Fc1cc2nc(-c3cncnc3C(F)(F)F)n(C3CC3)c2cc1F | 0.025 µM | 4.77 µM | 190 | 99% | 410 nM | 2 h | 7.8 µM·h | 30 h | Activity [9]: Non-Toxic; inhibition [10]: Dose-dependent effect; inhibition in vivo at 1 mg/kg [11]: 88%; inhibition in vivo at 0.2 mg/kg [12]: 68%; inhibition in vivo at 3 mg/kg [13]: 93%; Activity [14]: Non-Toxic; IC50 [15]: 6.44 µM; Ratio IC50 [16]: 250; Ratio IC50 [17]: > 1000; Ratio IC50 [18]: > 1000; Ratio IC50 [19]: > 1000; Ratio IC50 [20]: > 1000; Ratio IC50 [21]: > 1000; Ratio IC50 [22]: 702; IC50 [23]: 0.013 µM; IC50 [24]: 8.85 µM; solubility thermodynamic at 24 h [25]: 9 µM (≈ 3.06 µg/mL); fraction unbound at 6 h [26]: 0.16; Activity [27]: Non-Toxic |
| CC(F)(F)c1ncncc1-c1nc2cc(F)c(F)cc2n1C1CC1 | 0.05 µM | 5.72 µM | 114 | – | – | – | – | – | – |
| CN(C)c1ncncc1-c1nc2cc(F)c(F)cc2n1C1CC1 | 0.029 µM | 4.63 µM | 159 | 6% | – | – | – | – | – |

Continued, in another order:

| IC50 [1] | IC50 [2] | Ratio IC50 [3] | remaining at 65 min, 1 µM [4] | Cmax [5] | Tmax [6] | AUC(0-t) at 24 h [7] | half-life [8] | SMILES | also measured |
| --- | --- | --- | --- | --- | --- | --- | --- | --- | --- |
| 0.022 µM | 2.27 µM | 103 | 98% | – | – | – | – | Fc1cc2nc(-c3cncnc3)n(C3CC3)c2cc1F | – |
| 0.008 µM | 3.33 µM | 416 | 78% | – | – | – | – | CCc1ncncc1-c1nc2cc(F)c(F)cc2n1C1CC1 | – |
| 0.412 µM | > 10 µM | > 24 | – | – | – | – | – | Fc1ccc2nc(-c3cccnn3)n(C3CC3)c2c1 | – |
| – | – | 244 | 72% | 1260 nM | 0.5 h | 3 µM·h | 4.2 h | Cc1ncncc1-c1nc2cc(F)c(F)cc2n1C1CC1 | – |
| 0.782 µM | 1.67 µM | 2 | – | – | – | – | – | Fc1ccc2nc(-c3cn[nH]c3)n(C3CC3)c2c1 | – |
